Test results: ChEMBL document CHEMBL1145585, “Discovery of novel 4-amino-6-arylaminopyrimidine-5-carbaldehyde oximes as dual inhibitors of EGFR and ErbB-2 protein tyrosine kinases” (Bioorg Med Chem Lett, 2008)

Columns and labels:
Type in all cases: ADME, organism-based
[1] = Volume of distribution at steady state in Sprague-Dawley rat at 2 mg/kg, iv and 10 mg/kg, po; settings: in vivo, read-out: Vdss
How it was run: (§1)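 Sprague–Dawley rats were dosed 2 mg/kg iv in 10% solutol in D5W and 10 mg/kg po in 0.5% hydroxypropyl methylcellulose. Plasma levels were followed to derive the pharmacokinetic parameters.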

[2] = Tmax in Sprague-Dawley rat at 10 mg/kg, po; set-up: dose 10 mg/kg, route oral; settings: in vivo; how it was run: as §1
[3] = Clearance in Sprague-Dawley rat at 2 mg/kg, iv and 10 mg/kg, po; settings: in vivo; how it was run: as §1
[4] = AUC in Sprague-Dawley rat at 10 mg/kg, po; set-up: dose 10 mg/kg, route oral; settings: plasma; how it was run: as §1
[5] = Bioavailability in Sprague-Dawley rat at 2 mg/kg, iv and 10 mg/kg, po; settings: in vivo; how it was run: as §1
[6] = Cmax in Sprague-Dawley rat at 10 mg/kg, po; set-up: dose 10 mg/kg, route oral; settings: in vivo; how it was run: as §1
[7] = Half life in Sprague-Dawley rat at 10 mg/kg, po; set-up: dose 10 mg/kg, route oral; settings: in vivo; how it was run: as §1

Compound: CO/N=C/c1c(N)ncnc1Nc1ccc(OCc2ccccc2)c(Cl)c1
- Vd [1]: 0.17 L/kg
- Tmax [2]: 0.63 h
- clearance [3]: 0.214 L/h/kg
- AUC [4]: 19.3 µM·h
- bioavailability [5]: 15%
- Cmax [6]: 5.7 µM
- half-life [7]: 8.4 h
